Experimental data gathered from unrelated publications.
Effect on: enzyme activity
Action: inhibitor
rep main protease: Replicase polyprotein 1ab, main protease (rep, Severe acute respiratory syndrome coronavirus 2, UniProt P0DTD1)
rep papain-like protease: Replicase polyprotein 1ab, papain-like protease (rep, Severe acute respiratory syndrome coronavirus 2, UniProt P0DTD1)

Compound	target	test	conditions	inhibition
O=c1[nH]c(CCl)nc2sc3c(c12)CCCC3	rep main protease		20 µM	29.2%
Clc1nc2ccccc2cc1/C=N\c1ccc(Br)nc1	rep papain-like protease		10 µM	3.5%
O=C(Oc1cc(Cl)cc([N+](=O)[O-])c1)c1cccc2[nH]ccc12	rep main protease	fluorescence	10 µM, pH 7.2	1%
O=c1c(O)c(-c2ccc(O)cc2)oc2cc(O)cc(O)c12	rep main protease	FRET	10 µM, 10 min	45%
Oc1ccc([C@H]2COc3cc(O)ccc3C2)cc1	rep main protease		50 µM	18.5%
CC[C@H](NC(=O)OCc1ccccc1)C(=O)N[C@H](C(=O)N[C@@H](Cc1ccccc1)C(=O)N(C)N(C#N)CCC(N)=O)C(C)(C)C	rep main protease	fluorescence	50 µM, pH 7.2	100%
CCc1ccc(NC(=O)c2cc3c(=O)n4ccccc4nc3n2C)cc1	rep main protease		1 mM	76%
O=C(NC[C@H](NC(=O)c1cn[nH]c1-c1ccccn1)c1ccc2ccccc2c1)c1cn[nH]c1	rep main protease		5 µM	10.7%
COCOc1cc(C)cc2c1C(=O)C=CC2=O	rep main protease		0.1 µM	3%
Cn1cc2c(n1)c(=O)n(Cc1ccc(F)cc1)c1nn(CCOc3ccc(F)cc3)c(=O)n21	rep main protease		20 µM	13%
O=C(CCc1ccc(O)cc1)c1c(O)cc(O)cc1O[C@@H]1O[C@H](CO)[C@@H](O)[C@H](O)[C@H]1O	rep main protease	FRET	10 µM, 10 min	25 to 50%
O=C(/C=C/c1ccc(O)c(O)c1)OC1CC(OC(=O)/C=C/c2ccc(O)c(O)c2)(C(=O)O)CC(O)C1O (centres unmarked)	rep main protease		100 µM	87.3%
Cn1c(C(=O)Nc2ccc3c(c2)OCCO3)cc2c(=O)n3ccccc3nc21	rep main protease		10 µM	42%
COc1cc(C[C@@H](C)[C@@H](C)Cc2cc(O)c(OC)c(OC)c2)cc(O)c1OC	rep main protease	FRET	8 µM	58%
COc1cccc2c1C(=O)C(C(C)=O)=CC2=O	rep main protease		10 µM	96.1%
COC(=O)C1=CO[C@@H](O[C@@H]2O[C@H](CO)[C@@H](O)[C@H](O)[C@H]2O)[C@@H]2[C@@H](C)[C@@H](O)C[C@H]12	rep papain-like protease		50 µM	-1.7%
Cc1c(-c2cnccn2)ssc1=S	rep main protease		20 µM	97.6%
C/N=c1\nc(-c2ccccc2)n(-c2ccccc2)s1	rep main protease		1 µM	96.3%
CCC(=O)Oc1cccc2c1C(=O)C=CC2=O	rep main protease		1 µM	96.5%
CCn1nc2n(Cc3ccc(F)cc3)c(=O)c3nn(C)cc3n2c1=O	rep main protease		20 µM	15.5%
O=C1C=CC(=O)c2c(O)cccc21	rep main protease		10 µM	102%
Cc1cc(NC(=O)c2cc3c(=O)n4cccc(C)c4nc3n2C)ccc1Br	rep main protease		1 µM	14%
Cc1ccc2nc(Cl)c(/C=N/c3cccc([N+](=O)[O-])c3)cc2c1	rep papain-like protease		100 µM	21.7%
